Published values collected from several papers.
PIK3CA Q546K: Phosphatidylinositol 4,5-bisphosphate 3-kinase catalytic subunit alpha isoform (PIK3CA, Homo sapiens, UniProt P42336, Q546K)
PIK3CA C420R: Phosphatidylinositol 4,5-bisphosphate 3-kinase catalytic subunit alpha isoform (PIK3CA, Homo sapiens, UniProt P42336, C420R)
PIK3CA E542K: Phosphatidylinositol 4,5-bisphosphate 3-kinase catalytic subunit alpha isoform (PIK3CA, Homo sapiens, UniProt P42336, E542K)
PIK3CA I800L: Phosphatidylinositol 4,5-bisphosphate 3-kinase catalytic subunit alpha isoform (PIK3CA, Homo sapiens, UniProt P42336, I800L)
PIK3CA M1043I: Phosphatidylinositol 4,5-bisphosphate 3-kinase catalytic subunit alpha isoform (PIK3CA, Homo sapiens, UniProt P42336, M1043I)
PIK3CA E545K: Phosphatidylinositol 4,5-bisphosphate 3-kinase catalytic subunit alpha isoform (PIK3CA, Homo sapiens, UniProt P42336, E545K)
PIK3CA: Phosphatidylinositol 4,5-bisphosphate 3-kinase catalytic subunit alpha isoform (PIK3CA, Homo sapiens, UniProt P42336)
PIK3CA H1047L: Phosphatidylinositol 4,5-bisphosphate 3-kinase catalytic subunit alpha isoform (PIK3CA, Homo sapiens, UniProt P42336, H1047L)
PIK3CA E545A: Phosphatidylinositol 4,5-bisphosphate 3-kinase catalytic subunit alpha isoform (PIK3CA, Homo sapiens, UniProt P42336, E545A)

SMILES	target	assay	setting	remaining binding
COc1cnc(Nc2cccc(S(N)(=O)=O)c2)nc1N1CCN(c2ccccc2)C(=O)C1	PIK3CA Q546K	binding, competition with immobilised ligand	1 µM	100%
Cc1cc(NC(=O)c2cccc(S(F)(F)(F)(F)F)c2)cc(-n2ccn3nc(-c4cccnc4)cc23)c1	PIK3CA C420R	cell-free assay, competition with immobilised ligand	1 µM	97.1%
O=C(c1ccc(Nc2nccc(-c3cc4ccccc4s3)n2)cc1)N1CCC(N2CCCC2)CC1	PIK3CA E542K	binding, competition with immobilised ligand	1 µM	99%
C=CC(=O)N1CCC(C(=O)NCC(=O)N2CCN(c3nc(-c4cnc(N)nc4C(F)F)nc(N4CCOCC4)n3)CC2)CC1	PIK3CA I800L	binding, competition with immobilised ligand	1 µM	0%
FC(F)(F)c1ccc2c(c1)nc(-c1cccnc1)n2C1CC1	PIK3CA Q546K	cell-free assay, competition with immobilised ligand	1 µM	99%
CN(C)c1ncc(F)c(-c2cnn3ncccc23)n1	PIK3CA Q546K	binding	1 µM	86%
CCS(=O)(=O)c1cc2cc(C[C@@](O)(CC(C)(C)c3ccc(F)cc3C(N)=O)C(F)(F)F)[nH]c2cn1	PIK3CA M1043I	cell-free assay, competition with immobilised ligand	1 µM	99%
O=C(c1ccc(Nc2ncc(Cl)c(-c3ccc(Cl)s3)n2)cc1)N1CCC(N2CCCC2)CC1	Phosphatidylinositol 4,5-bisphosphate 3-kinase catalytic subunit alpha isoform (PIK3CA, Homo sapiens, UniProt P42336, H1047Y)	binding, competition with immobilised ligand	1 µM	100%
CN1CCN(c2ccc(Nc3nccc(-c4ccccc4)n3)cc2C(F)(F)F)CC1	PIK3CA E545K	binding	10 µM	68%
c1cnn2ncc(-c3ccnc(N4CCC45COC5)n3)c2c1	PIK3CA	binding	1 µM	79%
O=C(Nc1c[nH]nc1C(=O)NC1CCNCC1)c1cc(F)cc(F)c1	PIK3CA E545K	binding, competition with immobilised ligand	1 µM	64%
N[C@H]1CCN(c2nccc(-c3cnn4ncccc34)n2)C1	PIK3CA H1047L	binding	1 µM	75%
c1cncc(-c2cccc(Nc3nccc(NC4CCCCC4)n3)c2)c1	PIK3CA Q546K	binding, competition with immobilised ligand	10 µM	100%
CO[C@@H](C)c1c(Nc2ccc([C@H](N(C)C(=O)C3CCS(=O)(=O)CC3)C(F)(F)F)cc2)cnc2cc(Cl)nn12	PIK3CA E545K	binding, competition with immobilised ligand	1 µM	48%
CCN1CCN(Cc2ccc(C(=O)Nc3ccc(C)c(Oc4ccc5c(c4)CC(=O)N5)c3)cc2C(F)(F)F)CC1	PIK3CA M1043I	binding, competition with immobilised ligand	1 µM	100%
CC(C)CC(=O)N1CCc2nc(-c3ccc(Br)cc3)nc(N(C)Cc3ccccc3)c2C1	PIK3CA E542K	cell-free assay, competition with immobilised ligand	0.1 µM	100%
C[C@@H]1CCN(c2nccc(-c3cnn4ncccc34)n2)C1	PIK3CA Q546K	binding	1 µM	79%

SMILES	target	assay	setting	remaining binding
CNC(=O)[C@@H]1CC[C@@H](n2c(-c3ccc4cnccc4c3)nc3ccc(C(=O)NCc4cccc(C(N)=O)c4)cc32)C1	PIK3CA C420R	binding, competition with immobilised ligand	1 µM	90%
Cc1c[nH]c2nccc(Oc3c(F)cc(Nc4cc(Cl)nc(N)n4)cc3F)c12	PIK3CA E545A	cell-free assay, competition with immobilised ligand	0.1 µM	88%
Cc1cnc(Nc2ccc(C(=O)N3CCC(N4CCCC4)CC3)cc2)nc1-c1cc2ccccc2s1	PIK3CA I800L	binding, competition with immobilised ligand	1 µM	100%
CN(CCCC(F)(F)F)c1nccc(-c2cnn3ncccc23)n1	PIK3CA E545A	binding	1 µM	100%
C[C@@H](c1ccc(-n2cnc3c(N)ncnc32)cc1)N1CCc2nn(C)c(Cc3ccccc3)c2C1=O	PIK3CA C420R	binding, competition with immobilised ligand	0.1 µM	98%
NS(=O)(=O)c1cc(NC(=O)C2(c3ccccc3Cl)CC2)ccc1Oc1cccc(Cl)c1	PIK3CA	cell-free assay, competition with immobilised ligand	1 µM	100%
Cc1cnn2ncc(-c3ccnc(N(C)C)n3)c2c1	PIK3CA	binding	1 µM	100%
CN1CCN(c2ccc(Nc3nccc(-c4cccc([N+](=O)[O-])c4)n3)cc2C(F)(F)F)CC1	PIK3CA E545K	binding	10 µM	36%
O=C(NCCCN1CCOCC1)c1ccc(Nc2nccc(-c3cc4ccccc4s3)n2)cc1	PIK3CA	binding, competition with immobilised ligand	1 µM	93%
Nc1cnc(N2CCc3cc(S(=O)(=O)Nc4c(F)cc(Cl)cc4F)cc(N4CCCC4=O)c32)nc1	PIK3CA H1047L	cell-free assay, competition with immobilised ligand	1 µM	60%
COc1ncc2cc3ccccc3nc2c1C#N	PIK3CA Q546K	cell-free assay, competition with immobilised ligand	5 µM	99%
COc1cnc(Nc2cccc(S(N)(=O)=O)c2)nc1N1CCN(c2ccccc2)CC1	PIK3CA E542K	binding, competition with immobilised ligand	1 µM	93%
O=C(NCC1CCOCC1)c1n[nH]cc1NC(=O)c1c(F)cccc1F	PIK3CA E545A	binding, competition with immobilised ligand	1 µM	100%
O=C(c1ccc(Nc2ncc(Cl)c(-c3cc4ccccc4s3)n2)cc1)N1CCC(N2CCCC2)CC1	PIK3CA M1043I	binding, competition with immobilised ligand	1 µM	62%
CC1CCCN1c1nccc(-c2cnn3ncccc23)n1 (stereo not shown)	PIK3CA C420R	binding	1 µM	72%
Nc1ncc2c(n1)-c1c([nH]c3ccc(C#CC4CC4)cc13)CCCC2	PIK3CA I800L	binding, competition with immobilised ligand	1 µM	81%
O=C(NCCCN1CCOCC1)c1ccc(Nc2ncc(Cl)c(-c3ccc(Cl)s3)n2)cc1	PIK3CA	binding, competition with immobilised ligand	1 µM	100%
